Reference: ChEMBL document CHEMBL2163245 (J Med Chem, 2012)
Calls of active or inactive are those of the source. The calls are words filed in the database; no cut-off is given here.

What was measured:
[1] = system: Plasma; assay: Fraction unbound in rat plasma; format: ADME, cell-free
[2] = system: Brain; assay: Fraction unbound in rat brain homogenate; format: ADME, tissue-based
[3] = Drug uptake in Sprague-Dawley rat brain at 10 mg/kg, ip after 1 hr by LC/MS analysis; format: ADME, organism-based; parameters: dose 10 mg/kg, route intraperitoneal; conditions: read-out: Drug uptake
Procedure, shortened: (§1)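 Male Sprague-Dawley rats (250 g) dosed 10 mg/kg i.p., formulated 3 mg/mL in 10% Tween 80/sterile water. Blood (cardiac puncture) and brain taken at 1 h. Brain washed in cold PBS, frozen, homogenized 1:3 (w/w) in 70:30 isopropanol:water. Plasma and homogenate precipitated with acetonitrile containing carbamazepine internal standard, diluted 1:1 with water, quantified by ESI LC/MS/MS using MRM in positive mode.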

[4] = Plasma concentration in Sprague-Dawley rat at 10 mg/kg, ip after 1 hr by LC.MS analysis; format: ADME, organism-based; parameters: dose 10 mg/kg, route intraperitoneal; procedure, shortened: as §1
[5] = target: Voltage-gated inwardly rectifying potassium channel KCNH2 (Homo sapiens, UniProt Q12809); assay: Inhibition of human ERG
Sequence of Voltage-gated inwardly rectifying potassium channel KCNH2 (Q12809 whole entry): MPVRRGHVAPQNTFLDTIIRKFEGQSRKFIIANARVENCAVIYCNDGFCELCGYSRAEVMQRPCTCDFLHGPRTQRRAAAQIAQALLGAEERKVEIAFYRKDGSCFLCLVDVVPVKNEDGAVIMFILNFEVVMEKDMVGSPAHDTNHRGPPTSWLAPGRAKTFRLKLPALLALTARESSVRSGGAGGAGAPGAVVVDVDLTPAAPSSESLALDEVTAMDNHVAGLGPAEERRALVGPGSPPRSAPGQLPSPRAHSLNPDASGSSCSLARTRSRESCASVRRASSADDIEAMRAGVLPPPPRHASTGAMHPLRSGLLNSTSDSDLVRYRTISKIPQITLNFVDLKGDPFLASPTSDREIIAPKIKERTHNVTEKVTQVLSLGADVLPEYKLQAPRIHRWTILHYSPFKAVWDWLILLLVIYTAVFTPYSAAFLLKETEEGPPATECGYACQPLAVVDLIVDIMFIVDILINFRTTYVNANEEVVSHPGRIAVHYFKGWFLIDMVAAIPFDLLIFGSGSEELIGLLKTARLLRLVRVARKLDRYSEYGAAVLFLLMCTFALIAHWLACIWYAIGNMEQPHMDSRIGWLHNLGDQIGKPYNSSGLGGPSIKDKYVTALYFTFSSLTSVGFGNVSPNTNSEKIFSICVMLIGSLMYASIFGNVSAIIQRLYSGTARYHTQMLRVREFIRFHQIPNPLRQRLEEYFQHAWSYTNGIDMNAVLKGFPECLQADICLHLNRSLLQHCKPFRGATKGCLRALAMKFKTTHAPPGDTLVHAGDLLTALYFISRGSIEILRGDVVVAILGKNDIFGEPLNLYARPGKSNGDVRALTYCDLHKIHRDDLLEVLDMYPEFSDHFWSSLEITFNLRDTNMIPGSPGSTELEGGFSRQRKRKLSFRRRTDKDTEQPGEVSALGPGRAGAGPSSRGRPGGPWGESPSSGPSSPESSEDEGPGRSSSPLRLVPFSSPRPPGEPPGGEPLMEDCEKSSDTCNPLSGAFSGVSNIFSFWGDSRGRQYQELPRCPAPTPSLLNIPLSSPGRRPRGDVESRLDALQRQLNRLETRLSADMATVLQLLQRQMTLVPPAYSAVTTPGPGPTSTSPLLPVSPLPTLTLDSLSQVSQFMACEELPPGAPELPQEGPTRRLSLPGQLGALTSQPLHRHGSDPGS

[6] = Inhibition of KATP
[7] = Inhibition of N-type calcium channel at 10 uM
[8] = Inhibition of L-type calcium channel at 10 uM
[9] = target: Melatonin receptor type 1A (Homo sapiens) (UniProt P48039); assay: Inhibition of human MT1 at 10 uM
Sequence of Melatonin receptor type 1A (Homo sapiens) (P48039 whole entry): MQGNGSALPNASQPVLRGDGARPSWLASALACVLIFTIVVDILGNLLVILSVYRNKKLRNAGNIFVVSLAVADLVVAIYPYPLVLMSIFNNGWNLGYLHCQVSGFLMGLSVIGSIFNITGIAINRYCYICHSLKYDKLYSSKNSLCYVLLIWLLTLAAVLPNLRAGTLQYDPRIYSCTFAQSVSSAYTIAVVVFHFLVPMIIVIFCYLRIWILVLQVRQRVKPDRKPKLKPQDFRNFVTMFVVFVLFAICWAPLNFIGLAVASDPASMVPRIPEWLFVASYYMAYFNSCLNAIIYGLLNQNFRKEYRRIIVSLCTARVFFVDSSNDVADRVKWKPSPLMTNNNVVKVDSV

[10] = target: T1, Potassium voltage-gated channel subfamily KQT member 4 (Homo sapiens, UniProt P56696); assay: Antagonist activity at KCNQ4 expressed in CHO cells incubated for 3 mins by automated patch clamp assay; format: functional, cell-based
T1 sequence (P56696 whole entry): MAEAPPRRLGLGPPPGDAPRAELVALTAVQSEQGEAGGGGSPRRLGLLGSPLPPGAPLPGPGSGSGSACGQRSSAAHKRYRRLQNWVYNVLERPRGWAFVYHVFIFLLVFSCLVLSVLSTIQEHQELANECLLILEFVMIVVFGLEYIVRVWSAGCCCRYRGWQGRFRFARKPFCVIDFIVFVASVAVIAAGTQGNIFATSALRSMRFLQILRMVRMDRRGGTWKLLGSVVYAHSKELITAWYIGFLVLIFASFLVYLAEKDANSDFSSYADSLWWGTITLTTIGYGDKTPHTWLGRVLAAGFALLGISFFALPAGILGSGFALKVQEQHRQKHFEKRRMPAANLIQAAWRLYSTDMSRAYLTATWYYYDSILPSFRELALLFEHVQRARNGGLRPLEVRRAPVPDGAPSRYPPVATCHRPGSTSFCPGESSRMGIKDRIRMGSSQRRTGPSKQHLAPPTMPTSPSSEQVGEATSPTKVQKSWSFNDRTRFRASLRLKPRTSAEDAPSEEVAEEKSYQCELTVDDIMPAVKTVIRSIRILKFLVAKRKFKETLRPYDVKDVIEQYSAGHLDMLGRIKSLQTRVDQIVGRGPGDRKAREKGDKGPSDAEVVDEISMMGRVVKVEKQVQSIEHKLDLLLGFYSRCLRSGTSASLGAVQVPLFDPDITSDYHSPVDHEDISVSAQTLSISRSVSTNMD
Procedure, shortened: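 Population patch clamp on CHO cells stably expressing KCNQ4, freshly dislodged at 7,000 cells/well in extracellular solution (mM: 137 NaCl, 4 KCl, 1 MgCl2, 1.8 CaCl2, 10 HEPES, 10 glucose, pH 7.4). Cells were perforated with 50 μg/ml amphotericin B, held at -70 mV, and stepped to +40 mV. Current was measured at +40 mV before and after 3 min compound exposure and expressed as percent change in the same well.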

[11] = target: Voltage-gated potassium channel, KQT; KCNQ2(Kv7.2)/KCNQ3(Kv7.3) (Homo sapiens, UniProt O43525+O43526); assay: Antagonist activity at KCNQ2/Q3 expressed in CHO cells incubated for 3 mins by automated patch clamp assay
Sequence of Voltage-gated potassium channel, KQT; KCNQ2(Kv7.2)/KCNQ3(Kv7.3) (O43526 whole entry): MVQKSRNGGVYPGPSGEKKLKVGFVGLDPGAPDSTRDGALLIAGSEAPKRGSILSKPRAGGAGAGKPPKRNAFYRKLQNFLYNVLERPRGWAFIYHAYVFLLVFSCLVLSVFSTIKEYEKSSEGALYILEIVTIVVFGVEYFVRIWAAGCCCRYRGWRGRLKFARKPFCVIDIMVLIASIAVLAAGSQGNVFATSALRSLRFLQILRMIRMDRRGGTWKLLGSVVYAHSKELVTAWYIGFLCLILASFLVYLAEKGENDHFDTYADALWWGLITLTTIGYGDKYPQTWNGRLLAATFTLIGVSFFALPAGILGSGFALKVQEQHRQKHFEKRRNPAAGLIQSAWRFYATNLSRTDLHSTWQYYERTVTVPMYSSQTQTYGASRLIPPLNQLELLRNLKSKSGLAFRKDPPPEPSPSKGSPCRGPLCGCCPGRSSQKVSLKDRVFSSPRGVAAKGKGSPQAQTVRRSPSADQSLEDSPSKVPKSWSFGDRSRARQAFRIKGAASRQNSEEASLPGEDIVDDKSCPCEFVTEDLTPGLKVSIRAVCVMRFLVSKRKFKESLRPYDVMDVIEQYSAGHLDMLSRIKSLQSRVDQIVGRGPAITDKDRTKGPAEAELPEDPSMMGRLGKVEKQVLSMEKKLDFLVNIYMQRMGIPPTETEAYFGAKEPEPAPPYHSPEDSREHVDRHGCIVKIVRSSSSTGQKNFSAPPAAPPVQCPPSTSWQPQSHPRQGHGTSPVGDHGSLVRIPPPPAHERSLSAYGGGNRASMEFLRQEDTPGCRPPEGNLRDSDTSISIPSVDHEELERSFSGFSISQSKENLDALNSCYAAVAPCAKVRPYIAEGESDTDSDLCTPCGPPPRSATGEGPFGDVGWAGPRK
Sequence of Voltage-gated potassium channel, KQT; KCNQ2(Kv7.2)/KCNQ3(Kv7.3) (O43525 whole entry): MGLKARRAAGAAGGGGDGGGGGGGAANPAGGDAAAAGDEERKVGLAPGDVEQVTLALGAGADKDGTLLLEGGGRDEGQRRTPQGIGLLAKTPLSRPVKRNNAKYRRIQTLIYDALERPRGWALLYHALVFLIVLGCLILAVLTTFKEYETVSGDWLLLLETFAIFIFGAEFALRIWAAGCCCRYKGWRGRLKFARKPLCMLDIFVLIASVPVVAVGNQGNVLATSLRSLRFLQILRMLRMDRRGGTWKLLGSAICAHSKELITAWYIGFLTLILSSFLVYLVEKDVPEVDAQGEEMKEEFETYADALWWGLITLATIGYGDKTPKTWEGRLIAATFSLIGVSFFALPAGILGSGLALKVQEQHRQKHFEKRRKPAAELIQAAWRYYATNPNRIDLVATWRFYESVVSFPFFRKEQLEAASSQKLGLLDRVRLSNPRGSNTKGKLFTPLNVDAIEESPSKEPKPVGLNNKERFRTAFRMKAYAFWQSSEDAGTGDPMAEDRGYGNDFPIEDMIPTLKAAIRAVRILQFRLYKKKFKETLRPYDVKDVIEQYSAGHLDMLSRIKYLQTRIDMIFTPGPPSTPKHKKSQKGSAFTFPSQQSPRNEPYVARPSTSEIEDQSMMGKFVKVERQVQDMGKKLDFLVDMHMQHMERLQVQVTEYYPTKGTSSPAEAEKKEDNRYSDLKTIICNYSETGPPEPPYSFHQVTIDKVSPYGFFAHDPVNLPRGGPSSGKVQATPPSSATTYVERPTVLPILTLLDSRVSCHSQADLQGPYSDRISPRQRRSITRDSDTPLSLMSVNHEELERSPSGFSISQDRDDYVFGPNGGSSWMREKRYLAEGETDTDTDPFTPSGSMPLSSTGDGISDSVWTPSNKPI

[12] = target: T2, Potassium voltage-gated channel subfamily KQT member 1 (Homo sapiens, UniProt P51787); assay: Antagonist activity at KCNQ1 expressed in CHO cells incubated for 3 mins by automated patch clamp assay
T2 sequence (P51787 whole entry): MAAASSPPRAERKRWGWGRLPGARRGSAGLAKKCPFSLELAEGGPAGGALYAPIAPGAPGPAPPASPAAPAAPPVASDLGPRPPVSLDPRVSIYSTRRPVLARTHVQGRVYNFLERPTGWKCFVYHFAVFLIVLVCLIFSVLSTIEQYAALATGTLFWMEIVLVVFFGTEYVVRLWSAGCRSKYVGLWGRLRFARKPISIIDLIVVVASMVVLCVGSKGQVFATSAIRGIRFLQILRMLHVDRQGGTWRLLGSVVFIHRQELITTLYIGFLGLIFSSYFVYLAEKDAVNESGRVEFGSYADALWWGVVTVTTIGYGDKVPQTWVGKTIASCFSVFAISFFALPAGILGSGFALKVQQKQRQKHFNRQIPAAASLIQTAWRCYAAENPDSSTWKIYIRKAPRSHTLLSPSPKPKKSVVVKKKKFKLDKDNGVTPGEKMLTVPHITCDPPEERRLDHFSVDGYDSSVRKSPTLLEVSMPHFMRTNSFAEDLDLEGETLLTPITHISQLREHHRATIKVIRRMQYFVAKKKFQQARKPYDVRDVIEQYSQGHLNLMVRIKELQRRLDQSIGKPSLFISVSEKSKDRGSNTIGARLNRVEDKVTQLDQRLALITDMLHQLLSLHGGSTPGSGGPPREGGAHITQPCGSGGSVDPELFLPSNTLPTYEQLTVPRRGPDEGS

[13] = target: Voltage-gated potassium channel, IKs; KCNQ1(Kv7.1)/KCNE1(MinK) (Homo sapiens, UniProt P15382+P51787); assay: Antagonist activity at KCNQ1/E1 expressed in CHO cells incubated for 3 mins by automated patch clamp assay
[14] = target: Potassium voltage-gated channel subfamily KQT member 2 (Homo sapiens, UniProt O43526); assay: Antagonist activity at KCNQ2 expressed in CHO cells incubated for 3 mins by automated patch clamp assay; format: functional, cell-based
Sequence of Potassium voltage-gated channel subfamily KQT member 2 (O43526 whole entry): as the sequence (O43526 whole entry) above

[15] = target: Cytochrome P450 2D6 (Homo sapiens, UniProt P10635)
Sequence of Cytochrome P450 2D6 (P10635 whole entry): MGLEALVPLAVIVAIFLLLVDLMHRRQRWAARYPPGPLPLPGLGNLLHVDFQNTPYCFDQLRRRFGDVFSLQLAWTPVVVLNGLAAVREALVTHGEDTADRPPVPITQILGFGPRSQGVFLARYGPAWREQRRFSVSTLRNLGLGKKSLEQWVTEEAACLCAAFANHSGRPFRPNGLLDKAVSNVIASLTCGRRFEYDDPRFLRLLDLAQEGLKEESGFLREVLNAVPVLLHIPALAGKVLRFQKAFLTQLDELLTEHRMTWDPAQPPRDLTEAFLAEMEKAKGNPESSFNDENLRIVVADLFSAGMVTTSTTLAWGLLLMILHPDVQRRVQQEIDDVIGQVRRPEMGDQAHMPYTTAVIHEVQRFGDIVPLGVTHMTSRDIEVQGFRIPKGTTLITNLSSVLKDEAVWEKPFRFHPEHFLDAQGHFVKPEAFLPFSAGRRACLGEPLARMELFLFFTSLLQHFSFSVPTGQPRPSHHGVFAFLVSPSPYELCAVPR

[16] = target: Cytochrome P450 2C9 (Homo sapiens, UniProt P11712)
Sequence of Cytochrome P450 2C9 (P11712 whole entry): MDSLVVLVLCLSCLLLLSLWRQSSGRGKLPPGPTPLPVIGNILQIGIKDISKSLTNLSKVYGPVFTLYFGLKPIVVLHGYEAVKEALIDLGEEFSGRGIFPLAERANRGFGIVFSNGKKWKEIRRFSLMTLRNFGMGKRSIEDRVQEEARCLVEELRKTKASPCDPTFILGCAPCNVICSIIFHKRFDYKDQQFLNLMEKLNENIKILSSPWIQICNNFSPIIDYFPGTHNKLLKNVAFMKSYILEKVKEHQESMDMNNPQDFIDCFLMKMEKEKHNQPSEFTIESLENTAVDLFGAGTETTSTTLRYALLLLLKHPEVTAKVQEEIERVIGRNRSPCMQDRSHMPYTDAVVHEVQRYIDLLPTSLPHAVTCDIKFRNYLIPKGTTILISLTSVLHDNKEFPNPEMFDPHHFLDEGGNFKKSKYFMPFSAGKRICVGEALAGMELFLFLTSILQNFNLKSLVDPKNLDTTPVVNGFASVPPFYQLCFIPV

[17] = target: T3, Cytochrome P450 1A2 (Homo sapiens, UniProt P05177)
T3 sequence (P05177 whole entry): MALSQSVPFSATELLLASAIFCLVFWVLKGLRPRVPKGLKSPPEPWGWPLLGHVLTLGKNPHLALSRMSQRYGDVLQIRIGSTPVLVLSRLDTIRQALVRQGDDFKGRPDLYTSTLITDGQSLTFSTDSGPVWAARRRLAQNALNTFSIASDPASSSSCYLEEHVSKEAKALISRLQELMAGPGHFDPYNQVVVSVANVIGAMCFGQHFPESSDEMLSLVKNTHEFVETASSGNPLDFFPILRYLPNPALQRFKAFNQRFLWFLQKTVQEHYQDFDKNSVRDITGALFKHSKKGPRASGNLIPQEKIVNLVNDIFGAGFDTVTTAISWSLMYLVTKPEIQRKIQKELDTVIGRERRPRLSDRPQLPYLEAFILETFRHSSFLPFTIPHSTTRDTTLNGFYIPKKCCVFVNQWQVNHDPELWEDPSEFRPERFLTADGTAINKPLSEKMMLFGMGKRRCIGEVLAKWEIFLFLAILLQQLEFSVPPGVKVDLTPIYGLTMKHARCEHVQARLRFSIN

SMILES: CC[C@H](C(=O)Nc1ccccc1N1CCCC1)c1ccccc1
- Fu [1]: 0.6%
- Fu [2]: 0.3%
- concentration at 1 h [3]: 208 ng/g
- concentration at 1 h [4]: 116 ng/mL
- inhibition (INH) [5]: Not Active
- inhibition [6]: inactive
- inhibition [7]: inactive
- inhibition [8]: inactive
- inhibition [9]: 61%
- IC50 [10]: 200 nM
- IC50 [11]: 120 nM
- IC50 [12]: 2920 nM
- IC50 [13]: 8.12 µM
- IC50 [14]: 70 nM
- IC50 [15]: 19.9 µM
- IC50 [16]: 18.9 µM
- IC50 [17]: 6.1 µM
